Source: ChEMBL document CHEMBL3085638, “Synthesis of novel ciprofloxacin analogues and evaluation of their anti-proliferative effect on human cancer cell lines” (2013)
Active and inactive are the calls of the source. The rule behind the calls is not given here.

Columns and labels:
MDA-MB-468 [1] = assay: Antiproliferative activity against human MDA-MB-468 cells assessed as cell viability at 50 uM after 72 hrs by CellTiter assay relative to DMSO control; type: functional; conditions: MDA-MB-468, 72 h, read-out: Activity
Outline: (§1)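 ATCC-derived cells kept in EMEM with 10% FBS and 1% penicillin/streptomycin at 37 °C under 5% CO2. At 75–80% confluency, 5000 cells/well were seeded, then after 72 h exposed to 50 µM compound in triplicate for 72 h. CellTiter 96 AQueous One reagent was added for 1 h at 37 °C and formazan A490 read, with cell-free medium plus reagent as blank. Results are % of untreated control.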

CCRF-CEM [2] = assay: Antiproliferative activity against human CCRF-CEM cells assessed as cell viability at 50 uM by CellTiter assay relative to DMSO control; type: functional, cell-based
HCT-116 [3] = assay: Antiproliferative activity against human HCT116 cells assessed as cell viability at 10 uM after 72 hrs by CellTiter assay; type: functional, cell-based
Outline: (§2)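 Doxorubicin was the positive control at 10 µM. ATCC cells were grown in EMEM with 10% FBS and 1% penicillin/streptomycin at 37 °C under 5% CO2, seeded at 5000 cells/well, and treated 72 h after seeding for a 72 h exposure. Viability was read by CellTiter 96 AQueous One reagent (1 h, 37 °C) as A490, minus a cell-free blank, and expressed as % of untreated control.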

CCRF-CEM [4] = assay: Antiproliferative activity against human CCRF-CEM cells assessed as cell viability at 10 uM after 72 hrs by CellTiter assay; type: functional, cell-based; outline: as §2
MDA-MB-468 [5] = assay: Antiproliferative activity against human MDA-MB-468 cells assessed as cell viability at 10 uM after 72 hrs by CellTiter assay; type: functional, cell-based; outline: as §2
CCRF-CEM [6] = assay: Antiproliferative activity against human CCRF-CEM cells assessed as cell viability at 50 uM after 96 hrs by CellTiter assay relative to DMSO control; type: functional; conditions: read-out: Activity
CCRF-CEM [7] = assay: Antiproliferative activity against human CCRF-CEM cells assessed as cell viability at 50 uM after 48 hrs by CellTiter assay relative to DMSO control; type: functional; conditions: read-out: Activity
CCRF-CEM [8] = assay: Antiproliferative activity against human CCRF-CEM cells assessed as cell viability at 50 uM after 24 hrs by CellTiter assay relative to DMSO control; type: functional; conditions: read-out: Activity
HCT-116 [9] = assay: Antiproliferative activity against human HCT116 cells assessed as cell viability at 50 uM after 72 hrs by CellTiter assay relative to DMSO control; type: functional; conditions: HCT-116, 72 h, read-out: Activity; outline: as §1
CCRF-CEM [10] = assay: Antiproliferative activity against human CCRF-CEM cells assessed as cell viability at 50 uM after 72 hrs by CellTiter assay relative to DMSO control; type: functional; conditions: read-out: Activity; outline: as §1

Q: For `O=C(O)c1cn(C2CC2)c2cc(N3CCN(C(=O)CN4CCN(C(c5ccccc5)c5ccccc5)CC4)CC3)c(F)cc2c1=O`, which viability at 50 µM (MDA-MB-468 [1]) is on record?
A: ≤ 35%

Q: For `O=C(O)c1cn(C2CC2)c2cc(N3CCNCC3)c(F)cc2c1=O`, which Activity (CCRF-CEM [2]) is on record?
A: Active

Q: How did the Activity (HCT-116 [3]) turn out when `COc1cccc2c1C(=O)c1c(O)c3c(c(O)c1C2=O)C[C@@](O)(C(=O)CO)C[C@@H]3O[C@H]1C[C@H](N)[C@H](O)[C@H](C)O1` was run?
A: Active

Q: What about the Activity (CCRF-CEM [4]) of the same compound?
A: Active

Q: And the Activity (MDA-MB-468 [5])?
A: Active

Q: `O=C(O)c1cn(C2CC2)c2cc(N3CCN(C(=O)CN4CCN(C(c5ccc(F)cc5)c5ccc(F)cc5)CC4)CC3)c(F)cc2c1=O` was tested. Which viability at 50 µM (CCRF-CEM [6]) did it give?
A: 43%

Q: And the viability at 50 µM (CCRF-CEM [7])?
A: 27%

Q: What about the viability at 50 µM (CCRF-CEM [8]) of the same compound?
A: 19%

Q: And the viability at 50 µM (HCT-116 [9])?
A: 35%

Q: What about the viability at 50 µM (CCRF-CEM [10]) of the same compound?
A: 38%

Q: What about the Activity (CCRF-CEM [2]; TDE = time-dependent effect) of the same compound?
A: tde

Q: And the viability at 50 µM (MDA-MB-468 [1])?
A: 35%

Q: With `O=C(O)c1cn(C2CC2)c2cc(N3CCN(C(=O)CN4CCN(c5ccc(F)c(F)c5)CC4)CC3)c(F)cc2c1=O` as the compound, how does the viability at 50 µM (HCT-116 [9]) read?
A: 35%

Q: And the viability at 50 µM (CCRF-CEM [10])?
A: 35%

Q: And the viability at 50 µM (MDA-MB-468 [1])?
A: 35%
